Assay outcomes: PubChem, several laboratories
FAS TE block = inhibitors of human fatty acid synthase thioesterase domain. 0.67% of 360,000 active. P49327. recombinant FAS-TE, OMFH fluorogenic substrate, fluorescence endpoint. inhibition, % at 15 µM;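 active = compounds whose normalised, plate-corrected inhibition of enzyme fluorescence in the single-dose primary screen is 50% or more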;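 note: 0% = DMSO with enzyme and 100% = substrate without enzyme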
ADAM17 inh = inhibitors of human ADAM17; recombinant ADAM17, EDANS/DABCYL FRET peptide cleavage; 0.83% of 370,000 active; P78536; AID 720648; inhibition, % at 6.95 µM;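 active = inhibition above the mean of compounds lying between control limits plus 3 SD, set per campaign, cut at about 8.5% in these data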;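 note: 0% = DMSO-only wells as the low control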
Target sequence (P78536 215-824 limits assumed): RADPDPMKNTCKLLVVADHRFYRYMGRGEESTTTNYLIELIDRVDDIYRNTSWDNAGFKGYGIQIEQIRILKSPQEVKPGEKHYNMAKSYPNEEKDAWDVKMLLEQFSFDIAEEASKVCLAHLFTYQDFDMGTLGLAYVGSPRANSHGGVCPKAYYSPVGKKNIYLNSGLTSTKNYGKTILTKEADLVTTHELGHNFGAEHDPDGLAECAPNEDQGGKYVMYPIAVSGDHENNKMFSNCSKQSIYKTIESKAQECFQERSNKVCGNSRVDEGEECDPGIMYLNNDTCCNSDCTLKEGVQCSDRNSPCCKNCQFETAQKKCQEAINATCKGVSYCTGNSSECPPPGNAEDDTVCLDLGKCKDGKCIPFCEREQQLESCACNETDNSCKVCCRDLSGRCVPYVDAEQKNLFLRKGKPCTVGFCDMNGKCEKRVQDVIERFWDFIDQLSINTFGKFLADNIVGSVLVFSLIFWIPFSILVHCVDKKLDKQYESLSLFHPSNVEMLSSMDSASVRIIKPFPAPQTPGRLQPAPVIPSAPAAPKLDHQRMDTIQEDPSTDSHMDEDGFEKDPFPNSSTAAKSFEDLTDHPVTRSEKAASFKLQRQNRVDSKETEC
ADAM10 inh = ADAM10 inhibition, QFRET primary screen; recombinant ADAM10, EDANS/DABCYL FRET peptide cleavage, 3 h; inhibition, % at 7 µM; 0.62% of 370,000 active; AID 720582;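 active = inhibition above a per-campaign cutoff equal to the mean of compounds falling between control-based bounds plus 3 SD, cut at about 20% in these data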;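 note: 0% = DMSO wells while the 100% control is not disclosed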
SENP1 inh = SENP1 (human) catalytic domain inhibition; Q9P0U3; recombinant SENP1 catalytic domain, CyPet-SUMO1-YPet FRET cleavage; inhibition, % at 10 µM; 0.21% of 360,000 active;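 active = inhibition at least 30% at 10 µM, raw YFP signal under a set limit, fluorescence ratio 0.5 to 1.5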;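 note: 0% = enzyme with DMSO and 100% = no enzyme wells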
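Material: hSENP1 catalytic domain, recombinant; medium: Tris pH 8 with BME, BSA, NP40 and catalase; compound: single concentration of 10 µM compound, 0.5% DMSO final; technique: FRET read of cyan and yellow fluorescence; timing: 50 min enzyme reaction, room temperature, light-protected; reagent: SFCypet-SUMO1-SFYpet substrate at 25 nM; control set: no-enzyme low, enzyme-DMSO high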
Starred values were filed as active, the others as inactive; nt = no result shown. Most compounds without a hit are left out; they make up all but 1.9% or so of the library.

SMILES | FAS TE block | ADAM17 inh | ADAM10 inh | SENP1 inh
CS(=O)(=O)N1c2ccccc2C[C@H]1Cc1cc2ccccc2o1 | nt | -1 | -5 | nt
CC(=O)N1CCc2cc(N=NC3=C(O)CCCC3=O)ccc21 | -4 | 3 | 2 | 47*
CN1CCN(C(c2ccc(F)cc2)c2ccc3cccnc3c2O)CC1 (configuration not stated) | -8 | nt | nt | 2
CCN(CC)S(=O)(=O)c1cccc(NC(=O)COc2ccc(C#N)cc2OC)c1 | 9 | 3 | 7 | 1
CSc1ccccc1NC(=O)COC(=O)CCC(=O)c1ccc(F)cc1 | 2 | -6 | -11 | 5
CSc1ccc(CN(C)C(=O)c2ccc(S(=O)(=O)Nc3c(C)n(C)n(-c4ccccc4)c3=O)cc2)cc1 | 8 | -1 | -11 | 2
CCCOc1ccc([N+](=O)[O-])cc1C1NC(=S)NC(c2ccccc2)=C1C(=O)OCC (configuration not stated) | 66* | -4 | 0 | -1
CC(C)CNS(=O)(=O)CC1NCc2cc3c(cc21)OCO3 (configuration not stated) | nt | -7 | -5 | nt
Cc1cccc(CS(=O)(=O)c2nnc([C@H](Cc3ccccc3)NC(=O)OC(C)(C)C)o2)c1 | 57* | nt | nt | 7
COc1ccc(-n2c(Cc3cccs3)nnc2SCC(=O)Nc2cccc3ccccc23)cc1 | nt | 4 | 10 | nt
Cc1ccccc1Cn1cc(COC(=O)NCC(C)C)nn1 | nt | 2 | 3 | nt
CC(C)(C)n1ncc2c(=O)n(Cc3cccc(Cn4cnc5c(cnn5C(C)(C)C)c4=O)c3F)cnc21 | 55* | 1 | -8 | -1
CN(c1ccccc1)c1ccc(/C=C(\CCC(=O)O)c2nc3ccccc3s2)cc1[N+](=O)[O-] | 11 | 9.8* | 18 | 7
O=C(CSC1=NNC(c2ccccn2)S1)Nc1cccc(Cl)c1 (configuration not stated) | 8 | 5 | 22* | 0
Cc1ccc2c(c1)C(=O)N1[C@H]3c4ccccc4OC[C@@H]3[C@H](c3ccccc3)[C@]1(C)C(=O)N2 | 71* | nt | nt | -2
COc1cccc(N(C(=O)Cn2nnc(-c3ccc(C)cc3)n2)C(C(=O)NC(C)(C)C)c2c[nH]c3ccccc23)c1 (configuration not stated) | 24 | 12* | 23* | 0
O=C(NCc1ccccc1F)c1cccc(S(=O)(=O)NCc2ccccc2)c1 | 2 | -4 | -3 | 0
CN(CCOC(=O)c1cc2ccccc2o1)C1CN(Cc2cn(Cc3ccccc3C(F)(F)F)nn2)S(=O)(=O)C1 (configuration not stated) | nt | -9 | -11 | nt
CN1C(=S)N(c2cccnc2)C(=O)/C1=C\c1ccc(N(C)C)cc1 | -31 | 3 | 0 | 61*
Cc1cc(NC(=O)COC(=O)c2cccc(S(=O)(=O)N3CCOCC3)c2)no1 | -6 | -1 | 2 | 3
CC(C)C[C@H](NC(=O)c1nc[nH]c1C(=O)N[C@@H](CC(C)C)C(=O)OC(C)(C)C)C(=O)OC(C)(C)C | 8 | 9.5* | 11 | 2
CC[C@@]1(O)C(=O)OCc2c1cc1n(c2=O)Cc2cc3c(N)cccc3nc2-1 | -14 | -27 | -129 | 32*
Nc1nc(-c2ccc(Br)cc2)c(S(=O)(=O)c2ccccc2)s1 | 19 | 3 | 5 | 0
C#CCNC(=O)C[C@H]1C[C@@]2(C(=O)OC)C(=C[C@H](C(C)(C)C)O[C@@H]2C)N(Cc2ccco2)C1=O | nt | -3 | -7 | nt
O=C(Nc1ccc(F)cc1F)c1cccn1-c1ncc(C(F)(F)F)cc1Cl | 8 | 2 | 7 | 2
SMILES | FAS TE block | ADAM17 inh | ADAM10 inh | SENP1 inh
COCCCn1c(O)c(/C=C2\N=C(C#N)C(=Nc3ccc(C)cc3)O2)sc1=S | -25 | -3 | -3 | 54*
O=C(COc1ccccc1)NCCSCc1ccc(Cl)cc1 | -2 | 8.6* | 0 | 1
O=S(=O)(c1ccccc1F)n1c(CN2CCOCC2)nc2ccccc21 | nt | -1 | -6 | nt
CC(C)NC(=O)c1cc(C2CCCCN2S(=O)(=O)c2ccc(C#N)cc2)on1 (configuration not stated) | -2 | -6 | -8 | 1
C=CCN1C(=O)C2(NNc3ccccc3O2)c2ccccc21 (configuration not stated) | 2 | 0 | 4 | 81*
Cc1ccc(S(=O)(=O)Nc2ccc3cc([N+](=O)[O-])ccc3c2[N+](=O)[O-])cc1 | 19 | 5 | 10 | 53*
Oc1ccc2c(c1)OCC1(O)Cc3cc(O)c(O)cc3C21 (configuration not stated) | -18 | -7 | -33 | 31*
CCN(CC)c1ccc(NC(=O)c2ccccc2)cc1S(=O)(=O)Nc1ccccc1OC | 20 | 9.4* | 18 | -1
O=c1c(O)c(-c2cc(O)c(O)c(O)c2)oc2cc(O)cc(O)c12 | 7 | 1 | 4 | 84*
